In data set [1] the target is T1, Receptor-type tyrosine-protein kinase FLT3 (Homo sapiens, UniProt P36888).
T1 sequence (P36888 whole entry): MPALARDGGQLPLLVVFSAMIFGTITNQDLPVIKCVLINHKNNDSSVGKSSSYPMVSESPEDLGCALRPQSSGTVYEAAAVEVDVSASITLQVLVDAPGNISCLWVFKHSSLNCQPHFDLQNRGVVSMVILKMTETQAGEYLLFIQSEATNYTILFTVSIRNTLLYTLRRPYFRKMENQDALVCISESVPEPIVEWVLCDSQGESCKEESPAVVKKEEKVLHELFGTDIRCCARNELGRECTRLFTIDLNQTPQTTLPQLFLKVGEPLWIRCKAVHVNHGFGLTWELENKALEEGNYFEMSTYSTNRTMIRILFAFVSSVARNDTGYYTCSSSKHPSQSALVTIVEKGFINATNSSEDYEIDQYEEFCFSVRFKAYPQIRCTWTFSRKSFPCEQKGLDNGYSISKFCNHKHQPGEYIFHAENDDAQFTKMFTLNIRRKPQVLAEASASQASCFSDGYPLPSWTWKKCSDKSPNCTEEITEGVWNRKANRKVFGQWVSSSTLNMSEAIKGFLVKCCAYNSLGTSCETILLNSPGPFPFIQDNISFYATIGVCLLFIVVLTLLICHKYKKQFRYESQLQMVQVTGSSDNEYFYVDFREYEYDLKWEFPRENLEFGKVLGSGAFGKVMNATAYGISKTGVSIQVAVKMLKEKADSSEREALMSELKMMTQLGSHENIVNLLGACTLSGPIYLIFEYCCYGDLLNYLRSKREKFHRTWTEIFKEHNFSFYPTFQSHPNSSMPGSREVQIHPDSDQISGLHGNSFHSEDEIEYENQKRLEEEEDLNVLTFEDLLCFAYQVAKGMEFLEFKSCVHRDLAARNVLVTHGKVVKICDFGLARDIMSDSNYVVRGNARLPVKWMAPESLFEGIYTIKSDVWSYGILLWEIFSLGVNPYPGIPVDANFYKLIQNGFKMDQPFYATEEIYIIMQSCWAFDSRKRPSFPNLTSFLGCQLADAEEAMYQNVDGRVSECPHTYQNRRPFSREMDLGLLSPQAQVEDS
The data set is described as follows: Inhibition of FLT3 by time resolved fluorescence method.

A short description of data set [2]: Cmax in po dosed Sprague-Dawley rat. In kind it is ADME, organism-based. Also on record: route oral. The following applies: in vivo. The essentials: (§1)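 Overnight-fasted male SD rats got a single intravenous or oral dose, n = 3 per route. Vehicle was 10% N-methyl-2-pyrrolidone, 20% cremophor EL, 70% phosphate-buffered saline. Plasma was prepared from blood by centrifugation, stored at -80 °C and assayed by LC/MS/MS. Parameters came from noncompartmental analysis and are means of three animals.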

Data set [3] deals with T1, Receptor-type tyrosine-protein kinase FLT3. The data set is described as follows: Inhibition of FLT3 autophosphorylation in human RS4-11 cells by Western blot analysis. In kind it is cell-based.
In data set [4] the target is Platelet-derived growth factor receptor beta (Homo sapiens, UniProt P09619). Briefly: Inhibition of PDGFRbeta autophosphorylation by cell based Western blot analysis. Background: Immunoblotting shows a protein as a band on a membrane.
Data set [5] concerns Rattus norvegicus. Briefly: Volume of distribution at steady state in iv dosed Sprague-Dawley rat. In kind it is ADME, organism-based. The following applies: in vivo. The procedure, abridged: as §1
Data set [6] is described as follows: Oral bioavailability in Sprague-Dawley rat. In kind it is ADME, organism-based. The following applies: in vivo. The essentials:
as §1

Data set [7] in a line: AUC in iv dosed Sprague-Dawley rat. As to conditions: plasma. The format is ADME, organism-based. The procedure, abridged: as §1
The test system of data set [8] is MV4-11. The data set is described as follows: Antitumor activity against human MV4-11 cells xenografted in BALB/c mouse assessed as inhibition of tumor growth at 50 mg/kg, po bid for 14 days measured on day 30. In kind it is functional. The procedure, abridged: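 Female BALB/c nude mice, 6-8 weeks old, were implanted s.c. in the right flank with 1 × 10⁷ MV4-11 cells. Dosing began at tumor size 200-300 mm³, with four mice per group randomized. Treatment was 50 mg/kg oral gavage b.i.d. for 14 days (day 16 to 29) in 10% NMP/20% Cremophor EL/70% saline vehicle. Calipers gave tumor volume = 0.5 × length × width².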
In general terms: A xenograft is tissue or cells of one species grown in another, often human tumour cells in immunodeficient mice.

For data set [9], the system named is MV4-11. The data set is described as follows: Cytotoxicity against human MV4-11 cells by MTT assay. For orientation: Tetrazolium dyes change colour on reduction, which living cells bring about.
In data set [10] the target is Mast/stem cell growth factor receptor Kit (Homo sapiens, UniProt P10721). Briefly: Inhibition of c-Kit autophosphorylation in human Kasumi-1 cells by Western blot analysis. The format is cell-based.
For data set [11], the system named is Rattus norvegicus. The data set is described as follows: Elimination half life in iv dosed Sprague-Dawley rat. The format is ADME, organism-based. The following applies: in vivo. The essentials: as §1
The nature of data set [12]: Tmax in po dosed Sprague-Dawley rat. The following applies: in vivo. In kind it is ADME, organism-based. The procedure, abridged:
as §1

A short description of data set [13]: AUC in po dosed Sprague-Dawley rat. In kind it is ADME, organism-based. As to conditions: plasma. The procedure, abridged: as §1
For data set [14], the target named is Receptor-type tyrosine-protein kinase FLT3 (Homo sapiens, UniProt P36888, ITD). The data set is described as follows: Inhibition of FLT3-ITD autophosphorylation in human MV4-11 cells by Western blot analysis. In kind it is cell-based. The procedure, abridged:
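Cells were plated at 2-5 × 10⁵ per well and stimulated with the receptor ligand: SCF for c-Kit, VEGF-162 for KDR, FL for FLT-3. Blots were probed with anti-phosphotyrosine PY99 and reprobed with antibodies to c-Kit, KDR or FLT-3.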

In data set [15] the target is Vascular endothelial growth factor receptor 2 (Homo sapiens, UniProt P35968). Briefly: Inhibition of KDR autophosphorylation in HUVEC by Western blot analysis. In kind it is cell-based.

Bounds are passed on as bounds.

Chain of Vascular endothelial growth factor receptor 2 (P35968 whole entry): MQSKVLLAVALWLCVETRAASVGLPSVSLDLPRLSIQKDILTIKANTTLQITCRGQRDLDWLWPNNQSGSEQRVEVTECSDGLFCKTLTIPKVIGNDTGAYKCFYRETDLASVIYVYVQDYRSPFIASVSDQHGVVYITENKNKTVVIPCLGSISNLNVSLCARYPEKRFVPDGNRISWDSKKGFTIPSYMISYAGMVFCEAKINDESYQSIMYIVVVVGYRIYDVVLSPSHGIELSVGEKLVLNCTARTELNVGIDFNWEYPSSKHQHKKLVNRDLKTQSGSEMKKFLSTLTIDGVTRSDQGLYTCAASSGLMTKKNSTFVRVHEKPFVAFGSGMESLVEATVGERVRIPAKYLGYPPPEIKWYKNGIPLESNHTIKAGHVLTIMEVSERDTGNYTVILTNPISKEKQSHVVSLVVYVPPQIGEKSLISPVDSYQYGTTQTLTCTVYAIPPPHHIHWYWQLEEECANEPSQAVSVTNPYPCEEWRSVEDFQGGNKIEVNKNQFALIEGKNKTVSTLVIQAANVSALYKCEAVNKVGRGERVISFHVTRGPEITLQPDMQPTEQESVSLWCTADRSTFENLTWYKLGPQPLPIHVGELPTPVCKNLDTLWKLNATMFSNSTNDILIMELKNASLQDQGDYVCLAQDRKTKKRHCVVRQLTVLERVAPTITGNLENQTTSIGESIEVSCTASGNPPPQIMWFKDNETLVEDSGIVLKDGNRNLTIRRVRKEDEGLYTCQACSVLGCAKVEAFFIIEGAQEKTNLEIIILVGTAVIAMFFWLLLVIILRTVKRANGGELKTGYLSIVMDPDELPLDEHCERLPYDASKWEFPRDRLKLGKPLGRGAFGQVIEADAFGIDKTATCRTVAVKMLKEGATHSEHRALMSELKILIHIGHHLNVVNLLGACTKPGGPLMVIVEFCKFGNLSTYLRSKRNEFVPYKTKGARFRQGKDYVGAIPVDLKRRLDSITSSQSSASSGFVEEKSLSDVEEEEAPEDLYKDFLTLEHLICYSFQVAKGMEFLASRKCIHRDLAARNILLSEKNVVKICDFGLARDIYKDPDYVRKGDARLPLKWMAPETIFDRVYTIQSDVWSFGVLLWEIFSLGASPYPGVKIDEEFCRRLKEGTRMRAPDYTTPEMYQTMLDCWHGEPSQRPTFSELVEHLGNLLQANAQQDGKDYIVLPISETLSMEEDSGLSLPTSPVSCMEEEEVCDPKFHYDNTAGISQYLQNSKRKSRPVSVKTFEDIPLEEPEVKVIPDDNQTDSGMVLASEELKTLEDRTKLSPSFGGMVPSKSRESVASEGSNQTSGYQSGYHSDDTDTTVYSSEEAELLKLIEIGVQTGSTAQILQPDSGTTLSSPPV
Chain of Platelet-derived growth factor receptor beta (P09619 whole entry): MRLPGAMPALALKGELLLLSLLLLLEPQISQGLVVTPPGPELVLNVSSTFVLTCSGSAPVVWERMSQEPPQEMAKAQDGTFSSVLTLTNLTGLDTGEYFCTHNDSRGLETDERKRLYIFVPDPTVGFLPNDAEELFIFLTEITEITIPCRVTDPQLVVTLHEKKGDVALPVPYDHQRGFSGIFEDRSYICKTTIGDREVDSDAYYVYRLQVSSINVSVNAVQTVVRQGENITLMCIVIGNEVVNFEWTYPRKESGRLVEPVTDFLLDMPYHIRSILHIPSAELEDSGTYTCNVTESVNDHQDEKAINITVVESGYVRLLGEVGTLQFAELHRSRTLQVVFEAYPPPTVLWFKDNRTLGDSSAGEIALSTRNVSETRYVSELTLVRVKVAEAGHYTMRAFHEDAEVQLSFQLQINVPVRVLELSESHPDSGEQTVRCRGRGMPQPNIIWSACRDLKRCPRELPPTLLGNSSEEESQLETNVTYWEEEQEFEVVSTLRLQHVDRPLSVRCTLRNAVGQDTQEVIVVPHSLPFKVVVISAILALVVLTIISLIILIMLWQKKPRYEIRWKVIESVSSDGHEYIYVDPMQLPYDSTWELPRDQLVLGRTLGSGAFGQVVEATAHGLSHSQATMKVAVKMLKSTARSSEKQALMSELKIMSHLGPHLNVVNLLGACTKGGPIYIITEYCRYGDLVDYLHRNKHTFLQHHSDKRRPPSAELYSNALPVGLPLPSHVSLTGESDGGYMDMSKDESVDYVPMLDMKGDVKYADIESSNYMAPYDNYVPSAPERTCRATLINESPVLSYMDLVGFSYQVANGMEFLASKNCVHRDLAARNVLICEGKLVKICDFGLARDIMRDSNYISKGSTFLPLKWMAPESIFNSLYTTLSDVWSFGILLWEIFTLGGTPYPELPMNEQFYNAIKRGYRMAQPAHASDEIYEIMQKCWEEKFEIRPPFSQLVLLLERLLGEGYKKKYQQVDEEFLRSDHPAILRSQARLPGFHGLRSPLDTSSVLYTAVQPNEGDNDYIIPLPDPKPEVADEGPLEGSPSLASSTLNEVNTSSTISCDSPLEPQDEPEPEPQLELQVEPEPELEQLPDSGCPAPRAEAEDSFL
Chain of Mast/stem cell growth factor receptor Kit (P10721 whole entry): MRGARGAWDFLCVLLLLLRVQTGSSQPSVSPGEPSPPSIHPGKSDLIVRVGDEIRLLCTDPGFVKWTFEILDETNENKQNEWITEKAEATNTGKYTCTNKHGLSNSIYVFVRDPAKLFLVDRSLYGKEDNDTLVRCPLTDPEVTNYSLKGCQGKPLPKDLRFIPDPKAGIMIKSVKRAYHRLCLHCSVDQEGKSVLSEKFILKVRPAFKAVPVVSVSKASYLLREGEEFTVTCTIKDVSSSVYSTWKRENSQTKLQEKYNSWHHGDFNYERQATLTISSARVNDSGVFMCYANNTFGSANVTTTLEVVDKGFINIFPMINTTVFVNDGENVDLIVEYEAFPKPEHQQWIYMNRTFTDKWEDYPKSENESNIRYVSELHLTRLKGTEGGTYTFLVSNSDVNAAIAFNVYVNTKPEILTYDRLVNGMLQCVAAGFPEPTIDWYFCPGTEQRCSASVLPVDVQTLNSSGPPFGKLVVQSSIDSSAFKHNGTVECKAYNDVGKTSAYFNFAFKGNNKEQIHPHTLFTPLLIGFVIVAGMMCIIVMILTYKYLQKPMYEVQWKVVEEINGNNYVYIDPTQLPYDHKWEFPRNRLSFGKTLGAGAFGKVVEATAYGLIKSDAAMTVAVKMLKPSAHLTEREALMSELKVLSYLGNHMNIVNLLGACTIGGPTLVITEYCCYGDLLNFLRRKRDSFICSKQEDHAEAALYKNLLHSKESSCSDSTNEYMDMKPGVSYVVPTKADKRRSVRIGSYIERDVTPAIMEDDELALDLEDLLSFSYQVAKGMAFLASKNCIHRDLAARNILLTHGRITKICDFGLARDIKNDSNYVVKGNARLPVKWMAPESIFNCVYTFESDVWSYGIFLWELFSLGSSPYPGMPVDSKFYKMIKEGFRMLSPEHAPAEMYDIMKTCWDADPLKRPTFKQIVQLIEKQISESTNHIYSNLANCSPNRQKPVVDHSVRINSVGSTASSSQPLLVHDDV

`Cc1cc(/C=C2/C(=O)Nc3cc(F)ccc32)c2ccccc(OCCCN(C)C)c1-2`: the IC50 in data set [1] was 742 nM. On the same count and under the same terms, to `Cc1cc(/C=C2\C(=O)Nc3ccc(F)cc32)c2ccccc(OCCN3CCOCC3)c1-2` belongs 19 nM; to `O=C1Nc2ccccc2C1=Cc1ccc2cccccc1-2`, 470 nM. For `O=C1Nc2ccc(F)cc2/C1=C/c1ccc2cccccc1-2`, the half-maximal inhibitory concentration (IC50) in data set [1] is over 1000 nM. `O=C1Nc2ccc(Br)cc2/C1=C\c1ccc2cccccc1-2` displayed an IC50 in data set [1] of over 1000 nM. In turn, `O=C1Nc2ccc(Br)cc2/C1=C/c1ccc2cccccc1-2` had an IC50 in data set [1] of over 1000 nM. The same measure, in the same setting: in the case of `Cc1ccc2c(c1)/C(=C/c1ccc3cccccc1-3)C(=O)N2` it was over 1000 nM; in that of `Cc1cc(/C=C2/C(=O)Nc3ccccc32)c2cccccc1-2`, over 1000 nM; in that of `Cc1cc(/C=C2\C(=O)Nc3ccccc32)c2cccccc1-2`, over 1000 nM. `Cc1cc(/C=C2/C(=O)Nc3ccc(F)cc32)c2cccccc1-2` yielded an IC50 in data set [1] of 60 nM. Turning to `Cc1cc(/C=C2\C(=O)Nc3ccc(F)cc32)c2cccccc1-2`, in data set [1], the IC50 was found to be 128 nM. In turn, `O=C1Nc2ccc(F)cc2/C1=C/c1cc(F)c2cccccc1-2` yielded an IC50 in data set [1] of 23 nM. As to `CN(C)S(=O)(=O)c1ccc2c(c1)/C(=C/c1ccc3cccccc1-3)C(=O)N2`, the IC50 in [1] is over 1000 nM. Compound `Cc1cc(/C=C2\C(=O)Nc3ccc(F)cc32)c2ccccc(OCCCN3CCOCC3)c1-2` returned an IC50 in [1] of 224 nM. Still for that read-out and setting: in the case of `Cc1cc(/C=C2/C(=O)Nc3ccc(F)cc32)c2ccccc(OCCCN(C)C)c1-2` it was 25 nM. As for `Cc1cc(/C=C2\C(=O)Nc3ccc(F)cc32)c2ccccc(OCCCN(C)C)c1-2`, in data set [1], the IC50 came out at 12 nM.

Take `CCN(CC)CCCOc1ccccc2c(/C=C3/C(=O)Nc4ccc(F)cc43)cc(C)c1-2`: inhibition in data set [1] was half-maximal at 30 nM (IC50). On to `CCN(CC)CCCOc1ccccc2c(/C=C3\C(=O)Nc4ccc(F)cc43)cc(C)c1-2`, for which inhibition in data set [1] was half-maximal at 39 nM (IC50). The compound `Cc1cc(/C=C2\C(=O)Nc3ncccc32)c2ccccc(OCCCN(C)C)c1-2` showed an IC50 in data set [1] of 1460 nM. In the case of `Cc1cc(/C=C2\C(=O)Nc3ncc(F)cc32)c2ccccc(OCCCN3CCOCC3)c1-2`, the IC50 in data set [1] came to 90 nM. With `Cc1cc(/C=C2\C(=O)Nc3ncc(Br)cc32)c2ccccc(OCCCN3CCOCC3)c1-2`, the IC50 in data set [1] worked out at 86 nM. In the case of `Cc1cc(/C=C2/C(=O)Nc3c(F)cccc32)c2ccccc(OCCCN(C)C)c1-2`, the IC50 in [1] amounted to 177 nM. For the compound `Cc1cc(/C=C2\C(=O)Nc3ccc(F)cc32)c2ccccc(OCCN3CCC(N(C)C)CC3)c1-2`, the IC50 in data set [1] was determined as 18 nM. In turn, `Cc1cc(/C=C2\C(=O)Nc3ccc(F)c(F)c32)c2ccccc(OCCCN(C)C)c1-2` yielded an IC50 in data set [1] of 5 nM. Take `CCN(CC)CCCOc1ccccc2c(/C=C3\C(=O)Nc4ccc(F)c(F)c43)cc(C)c1-2`: the midpoint of inhibition in data set [1], the IC50, lay at 14 nM.

Regarding `Cc1cc(/C=C2\C(=O)Nc3ccc(F)c(F)c32)c2ccccc(OCCCN3CCOCC3)c1-2`, the IC50 in [1] amounted to 12 nM.

In [1], `Cc1cc(/C=C2\C(=O)Nc3ccc(F)c(F)c32)c2ccccc(OCCCN3CCCCC3)c1-2` showed an IC50 of 17 nM. In data set [2], `Cc1cc(C=C2C(=O)Nc3ccc(F)cc32)c2ccccc(OCCN3CCC[C@H]3CO)c1-2` (mixture of isomers) came in with a Cmax of 566 ng/mL. Besides, the IC50 in data set [3] came out at 70 nM; in data set [4], 28 nM; with MV4-11 [9], 87 nM; in [10], 44 nM; in data set [1], 98 nM; in [14] it was 67 nM. The compound further returned an IC50 in [15] of 186 nM. Moreover, the Vss/F with Rattus norvegicus [5] is 1.2324 L/kg. The compound further gave a bioavailability in [6] of 22.8%. Moreover, the AUC in [7] is 1410 ng·h/mL; in data set [13], 3220 ng·h/mL. Besides, the inhibition in vivo at 50 mg/kg with MV4-11 [8] was 99%. The same compound registered a t1/2 in the data set on Rattus norvegicus [11] of 1.8 h. Also, the Tmax in data set [12] was determined as 2 h.

Broadly, the IC50 is the concentration at which inhibition is half-maximal. Usually Cmax stands for the maximum level reached in the sampled fluid or tissue. The bioavailability is the share of a dose that reaches the circulation, judged against a reference dose that is usually intravenous. Lower therefore signals poor availability. The term AUC denotes concentration integrated over time. A higher AUC goes with more exposure. In general, inhibition in vivo refers to the change of the read-out against control, counted positive when it falls. Usually Tmax stands for the time from dosing to the highest level.

The record behind these values is ChEMBL document CHEMBL1255211, “Novel azulene-based derivatives as potent multi-receptor tyrosine kinase inhibitors” (Bioorg Med Chem Lett, 2010).
